Data published in the EternaBench riboswitch data.

How the values were obtained:
MS2 coat protein [1] = assay: apparent Kd, MS2 coat protein; higher = weaker binding; RNA-MaP array; tryptophan 2.4 mM where present; settings: designed as: ON switch for tryptophan
How it was run: (§1)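 Green signal was scaled to red-channel RNA signal and control-cluster median Fmax, and the apparent Kd was taken as the median of filtered per-cluster binding-curve fits. The binding series used SNAP-549-labelled MS2 coat protein from 0.7 or 1.5 nM, doubling to 3 µM, on designs transcribed by stalled E. coli RNA polymerase on Illumina sequencing-chip clusters. Each series ran without and then with constant ligand in 100 mM Tris-HCl pH 7.5, 80 mM KCl, 4 mM MgCl2, BSA, DTT, yeast tRNA and Tween-20.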

MS2 coat protein [2] = assay: apparent Kd, MS2 coat protein; higher = weaker binding; RNA-MaP array; theophylline 2 mM where present
How it was run: as §1

[3] = designed as: ON switch for theophylline, no ligand
[4] = ligand present: theophylline, designed as: ON switch for theophylline
[5] = designed as: OFF switch for theophylline, no ligand
[6] = ligand present: theophylline, designed as: OFF switch for theophylline

| Sequence | apparent Kd (MS2 coat protein [2]; [3]) [nM] | apparent Kd (MS2 coat protein [2]; [4]) [nM] | apparent Kd (MS2 coat protein [2]; [5]) [nM] | apparent Kd (MS2 coat protein [2]; [6]) [nM] | also measured |
| --- | --- | --- | --- | --- | --- |
| AGCGUUCGGUUUAUGCCGGACAAUGGGUGACGAGGACCGGUACGGCCGCCACUCGGGCGCCCGGUUACAUGAGGAUCACCCAUGU | – | – | – | – | apparent Kd (MS2 coat protein [1]; no ligand): 258 nM; apparent Kd (MS2 coat protein [1]; ligand present: tryptophan): 30.1 nM |
| UUUAUGGAGCUUUUAUUUACGAUUUCUGAUACCAGUGUUUCAUUUCACCCUUGGCAGCAGUGACAUGAGGAUCACCCAUGUAAUA | 28 | 22.3 | – | – | – |
| GAUCUUGCGGGCGCCCGCAAGGUUGCGGAUACCAGCGAGAUUAAUCGCCCUUGGCAGCCGAACAUGAGGAUCACCCAUGUCGGAC | 9.62 | 15.3 | – | – | – |
| UCGACAGUGAACGAUACCAGCGUCACGUGGCCGGUGGUCACAUGAGGAUCACCCAUGUAACGCCCUUGGCAGCGUGCACGUAUCA | – | – | 20.6 | 182 | – |
| UAAAACAUGAGGAUCACCCAUGUAAAUGAUACCAGAGUGAUGAUCCUCCCUUGGCAGCAUAACGCUGAUUGAUUACAAUCAGCGA | 95.9 | 267 | – | – | – |
| ACAUGAGGAUCACCCAUGUUCCUCGCCGAUACCAGUGAAGAAUUACGCCCUUGGCAGCGGAAUGAGUGUUUUGGAGAUGAGGUAC | – | – | 62.4 | 107 | – |
| ACAUGAGGAUCACCCAUGUGCCGUCUUGAUACCAGACCCGAAGUAGUCCCUUGGCAGCAACUACGUGACGGUCGCGCAUGUGUAG | – | – | 19.8 | 28.7 | – |
| ACAUGAGGAUCACCCAUGUCAGGGCACGAUACCAGCUGAUCCGAUGGCCCUUGGCAGCGUGACGUGUGGUCAUGAGGAUCACCCG | 189 | 156 | – | – | – |
| ACAUGUCUUAUAGAUACCAGACAGGACAUGAGGAUCACCCAUGUAAUGUAUACAUGCAGAGUCCCUUGGCAGCUAAGGUCAUAGA | 77.6 | 66.3 | – | – | – |
| GAAAGAUGAGGCGGCAGUACCGAUGUCGAUACCAGCAUGAACAAAUGCCCUUGGCAGCGACAUGAGGAUCACCCAUGUAUCUGCG | – | – | 11.3 | 127 | – |
| GUAUGGAAACAUACUAGGGUAUCGUGAGAUACCAGUACAGAAAUGUACCCUUGGCAGCUCGCGCAUACAUGAGGAUCACCCAUGU | – | – | 18.8 | 29.3 | – |
| UGUAUGUGAUUUGAUACCAGUCCAACUGGUAAAACAUGAGGAUCACCCAUGUAAAAUUGGGACCCUUGGCAGCAAAUCGCAUACU | 355 | 30.1 | – | – | – |
| ACAUGAGGAUCACCCAUGUAAAUCCUCGAUACCAGCCAAAGGAGAGGCCCUUGGCAGCGGAAAGGCCGGGUAUAAAUGUCCGGCC | 134 | 126 | – | – | – |
| UAUAUAUGGAUGGAUACCAGCAGAGAAAACGUUUAUCCUAACAUGAGGAUCACCCAUGUAUGCCCUUGGCAGCUGUUUAUAUAUA | – | – | 26.6 | 29.1 | – |
| UUAUUUAUAAUGGAUACCAGUAUAAUGGCCGCAAAUCCUGACAUGAGGAUCACCCAUGUAUGCCCUUGGCAGCUGUUAUGGGUUU | – | – | 41.1 | 57.6 | – |
| CUCUGGUGCUGAGUGAGUGUCGUGACUGAUACCAGAUGCCUUUACAUCCCUUGGCAGCAGUACAUGAGGAUCACCCAUGUAUUCC | – | – | 22.1 | 182 | – |
| UUCAAAGGGAACGGUGCUGGUAACAGAGAUACCAGAGUAAUAAUACUCCCUUGGCAGCUCAUAACAUGAGGAUCACCCAUGUAAU | – | – | 13.4 | 16.6 | – |
| ACAUGAGGAUCACCCAUGUUCCUCUUUGAUACCAGUGAGUUGUUUCGCCCUUGGCAGCGAGUUUUUUUUUUUUUGUUUUGUUUGG | – | – | 274 | 390 | – |
| GCUGGGUGCGCAAGGACCUGGCGUUGCGAUACCAGCACGGUAACGUGCCCUUGGCAGCGCACAUGAGGAUCACCCAUGUGGUGCG | – | – | 24.6 | 329 | – |
| CUCUUCCGGAAGGAUACCAGCUACAUGAGGAUCACCCAUGUAGGAGCGGGUUUCUAAUGUAGCCCUUGGCAGCCUUAGCCCGUCG | – | – | 17.6 | 60.7 | – |
| AGACAUGAGGAUCACCCAUGUAGCAUGGAUACCAGAUGUAGAUUUAUCCCUUGGCAGCUGUGGUAAAGUGAUGCAUUGCUCCUAG | – | – | 37.8 | 42.2 | – |
| AUAUUAGACCUGGAUACCAGCGACAUGAGGAUCACCCAUGUAUGUGCAUCUGCCAUGAUAUGCCCUUGGCAGCCACCGAGGUCGU | – | – | 11.4 | 19.1 | – |
| CCCAACAGUGAUGCCGGUGUUGGUGGUGAUACCAGCGUCUUAUGGCGCCCUUGGCAGCACCAACAUGAGGAUCACCCAUGUGAAA | 55.2 | 409 | – | – | – |
